Experimental data from ChEMBL document CHEMBL5705894, “SB1518, a novel macrocyclic pyrimidine-based JAK2 inhibitor for the treatment of myeloid and lymphoid malignancies” (Leukemia, 2011).
Activity calls are given as the source filed them. The calls are words filed in the database; no cut-off is given here.

Columns and labels:
[1] = test system: Tyrosine-protein kinase JAK2 (Homo sapiens), O60674 [V617F]; details: SET2, dose 8-1000 nM, time 3.0 hrs
T47D = test: Antiproliferative activity against human T47D cells assessed as inhibition of cell viability incubated for 48 hrs by CellTiterGlo assay; assay type: functional, cell-based
Method in brief: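 Cells from ATCC, grown per supplier guidance, were seeded at 30–50% confluency and dosed the next day in triplicate at concentrations up to 10 μM for 48 h. Viability was read by luminescent ATP (CellTiter-Glo), and IC50 was fitted from dose–response curves.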

MV4-11 = test: Antiproliferative activity against human MV4-11 cells harboring FLT3-ITD mutant assessed as inhibition of cell viability incubated for 48 hrs by CellTiterGlo assay; assay type: functional, cell-based; details: MV4-11, 48 h
Method in brief: (§1)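 Cells seeded at 30–50% confluency in 96-well plates, then treated the next day in triplicate at up to 10 μM for 48 h. Viability read by CellTiter-Glo luminescence. IC50 taken from fitted dose–response curves.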

[2] = target: Tyrosine-protein kinase JAK2 (Homo sapiens) (UniProt O60674); details: KARPAS-1106P, dose 8-1000 nM, time 3.0 hrs
Tyrosine-protein kinase JAK2 (Homo sapiens), sequence (O60674 whole entry): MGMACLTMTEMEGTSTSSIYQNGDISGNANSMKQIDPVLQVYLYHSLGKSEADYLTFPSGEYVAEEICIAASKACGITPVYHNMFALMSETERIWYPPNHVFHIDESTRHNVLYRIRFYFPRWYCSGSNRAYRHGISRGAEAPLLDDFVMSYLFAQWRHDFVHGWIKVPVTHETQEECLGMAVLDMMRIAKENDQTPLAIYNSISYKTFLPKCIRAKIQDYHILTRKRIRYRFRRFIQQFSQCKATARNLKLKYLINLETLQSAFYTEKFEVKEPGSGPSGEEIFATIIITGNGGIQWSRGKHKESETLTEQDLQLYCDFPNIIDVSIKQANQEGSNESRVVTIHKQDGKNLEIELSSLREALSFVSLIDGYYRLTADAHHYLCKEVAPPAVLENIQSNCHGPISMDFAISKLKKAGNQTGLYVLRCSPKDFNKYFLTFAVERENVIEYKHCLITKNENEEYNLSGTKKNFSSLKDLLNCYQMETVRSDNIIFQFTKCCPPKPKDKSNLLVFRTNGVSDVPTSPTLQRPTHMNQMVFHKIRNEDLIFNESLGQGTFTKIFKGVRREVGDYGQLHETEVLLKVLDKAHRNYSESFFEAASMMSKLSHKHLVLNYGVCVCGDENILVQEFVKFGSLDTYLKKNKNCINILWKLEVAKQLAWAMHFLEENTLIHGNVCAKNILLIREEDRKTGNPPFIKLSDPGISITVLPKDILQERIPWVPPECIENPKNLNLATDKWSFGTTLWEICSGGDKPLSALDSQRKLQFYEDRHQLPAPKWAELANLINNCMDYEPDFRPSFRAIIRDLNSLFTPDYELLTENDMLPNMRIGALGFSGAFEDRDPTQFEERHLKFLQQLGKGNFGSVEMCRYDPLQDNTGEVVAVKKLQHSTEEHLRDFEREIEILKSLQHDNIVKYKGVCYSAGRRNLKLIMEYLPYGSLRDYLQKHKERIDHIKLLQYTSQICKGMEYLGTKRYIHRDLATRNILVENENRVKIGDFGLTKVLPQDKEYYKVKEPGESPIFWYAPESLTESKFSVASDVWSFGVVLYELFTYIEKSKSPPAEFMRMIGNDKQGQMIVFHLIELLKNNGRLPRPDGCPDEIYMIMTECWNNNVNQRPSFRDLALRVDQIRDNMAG

Karpas-1106P [3] = test: Antiproliferative activity against human KARPAS-1106P cells harboring JAK2 assessed as inhibition of cell viability incubated for 48 hrs by CellTiterGlo assay; assay type: functional, cell-based
Method in brief: as §1

SET-2 [4] = test: Anti-tumor activity against human SET2 cells xenografted in SCID Beige mouse assessed as tumor growth inhibition at 75 mg/kg, po administered for 18 days and measured twice a week relative to control; assay type: functional; details: SET-2, 432 h, time 18 day, read-out: TGI
Method in brief: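 SCID beige mice received 5 × 10^6 SET-2 cells subcutaneously in the right flank, in serum-free medium mixed 1:1 with Matrigel. Dosing began when tumors averaged about 280 mm3 (day 31). Oral gavage at 10 ml/kg for 18 consecutive days, 12 mice per group. Caliper volume = (w² × l)/2. Animals were killed 3 h after the final dose.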

[5] = test system: Tyrosine-protein kinase JAK2 (Homo sapiens), O60674 [V617F]; details: SET2, dose 8-1000 nM, time 3.0 hrs; remark: listed apart in the source
[6] = test system: Tyrosine-protein kinase JAK2 (Homo sapiens), O60674 [V617F]; details: HEL 92.1.7, dose 1000.0 nM, time 3.0 hrs
COLO 205 = test: Antiproliferative activity against human COLO 205 cells assessed as inhibition of cell viability incubated for 48 hrs by CellTiterGlo assay; assay type: functional, cell-based; details: COLO 205, 48 h
Method in brief: as §1

SET-2 [7] = test: Induction of cell cycle arrest in human SET2 cells expressing JAK2 V617F mutant assessed as decrease in accumulation of cells at S-phase incubated for 24 hrs by PI staining based flow cytometry; assay type: functional
Method in brief: (§2)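 Cells were fixed in 70% ice-cold ethanol and stained with propidium iodide, then analysed by flow cytometry for cell-cycle distribution.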

[8] = Induction of apoptosis in human EPC cells derived from polycythemia vera patients assessed as activation of caspase-3/7 level incubated for 16 hrs; assay type: toxicity, cell-based; details: Homo sapiens, EPC
[9] = test system: Tyrosine-protein kinase JAK2 (Mus musculus), Q62120 [V617F]; test: Inhibition of JAK2 V617F mutant expressed in mouse BaF3 cells assessed as decreased total tyrosine phosphorylation at 1000 nM incubated for 3 hrs by Western blotting analysis; assay type: cell-based
Tyrosine-protein kinase JAK2 (Mus musculus), Q62120 [V617F], sequence (Q62120 as listed by the source): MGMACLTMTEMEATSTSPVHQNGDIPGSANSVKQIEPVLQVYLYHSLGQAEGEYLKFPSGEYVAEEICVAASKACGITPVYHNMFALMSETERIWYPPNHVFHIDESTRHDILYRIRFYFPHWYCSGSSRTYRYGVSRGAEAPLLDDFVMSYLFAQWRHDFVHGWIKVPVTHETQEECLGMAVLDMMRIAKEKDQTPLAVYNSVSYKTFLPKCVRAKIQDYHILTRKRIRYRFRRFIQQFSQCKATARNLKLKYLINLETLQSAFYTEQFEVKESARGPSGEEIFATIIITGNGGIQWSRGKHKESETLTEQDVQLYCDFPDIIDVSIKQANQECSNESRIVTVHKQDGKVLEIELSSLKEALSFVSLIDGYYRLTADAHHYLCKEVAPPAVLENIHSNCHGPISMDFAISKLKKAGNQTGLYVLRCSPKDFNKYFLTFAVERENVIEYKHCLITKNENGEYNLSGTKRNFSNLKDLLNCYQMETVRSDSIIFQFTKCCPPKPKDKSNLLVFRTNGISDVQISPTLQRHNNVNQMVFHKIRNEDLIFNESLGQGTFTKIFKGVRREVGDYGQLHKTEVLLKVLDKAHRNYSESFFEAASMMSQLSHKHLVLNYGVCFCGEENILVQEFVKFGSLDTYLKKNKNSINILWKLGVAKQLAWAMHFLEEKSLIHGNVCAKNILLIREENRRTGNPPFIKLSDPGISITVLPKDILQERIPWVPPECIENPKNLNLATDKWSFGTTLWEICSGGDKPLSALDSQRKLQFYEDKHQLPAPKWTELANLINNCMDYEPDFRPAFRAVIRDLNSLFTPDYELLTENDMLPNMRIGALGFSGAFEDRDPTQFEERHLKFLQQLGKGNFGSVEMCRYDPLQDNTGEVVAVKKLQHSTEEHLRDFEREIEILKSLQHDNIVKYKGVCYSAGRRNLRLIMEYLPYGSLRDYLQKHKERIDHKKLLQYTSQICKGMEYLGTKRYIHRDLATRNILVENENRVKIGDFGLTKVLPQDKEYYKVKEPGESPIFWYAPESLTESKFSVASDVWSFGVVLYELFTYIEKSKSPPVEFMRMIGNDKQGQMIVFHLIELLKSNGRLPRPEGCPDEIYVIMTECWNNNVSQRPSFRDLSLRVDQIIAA

SNU-387 = test: Antiproliferative activity against human SNU-387 cells assessed as inhibition of cell viability incubated for 48 hrs by CellTiterGlo assay; assay type: functional, cell-based; details: SNU-387, 48 h
Method in brief: as §1

[10] = test system: Tyrosine-protein kinase JAK2 (Mus musculus), Q62120 [V617F]; test: Inhibition of JAK2 V617F mutant expressed in mouse BaF3 cells assessed as reduction of STAT5 phosphorylation at Y694 by Western blotting analysis; assay type: cell-based
[11] = target: Tyrosine-protein kinase JAK2 (Homo sapiens) (UniProt O60674); details: Jurkat, dose 8-1000 nM, time 3.0 hrs
[12] = Cytotoxicity against human EPC cells derived from polycythemia vera patients assessed as inhibition of cell viability incubated for 48 hrs by CellTiterGlo assay; assay type: toxicity, cell-based
Method in brief: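 Erythroid progenitors expanded from PBMCs of PV patients or normal volunteers using a 2-step protocol. On day 12 of expansion, cells were exposed to compound for 48 h and viability was read by CellTiter-Glo. Day-12 cells were phenotyped by CD71/CD235A flow staining.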

[13] = test system: Tyrosine-protein kinase JAK2 (Homo sapiens), O60674 [V617F]; details: HEL 92.1.7, dose 8-1000 nM, time 3.0 hrs
NCI-H322M = test: Antiproliferative activity against human NCI-H322M cells assessed as inhibition of cell viability incubated for 48 hrs by CellTiterGlo assay; assay type: functional, cell-based
Method in brief: as §1

MKN-7 = test: Antiproliferative activity against human MKN-7 cells assessed as inhibition of cell viability incubated for 48 hrs by CellTiterGlo assay; assay type: functional, cell-based; details: MKN-7, 48 h
Method in brief: as §1

CHL-1 = test: Antiproliferative activity against human CHL-1 cells assessed as inhibition of cell viability incubated for 48 hrs by CellTiterGlo assay; assay type: functional, cell-based; details: CHL-1, 48 h
Method in brief: as §1

MOLM-13 = test: Antiproliferative activity against human MOLM-13 cells harboring FLT3-ITD mutant assessed as inhibition of cell viability incubated for 48 hrs by CellTiterGlo assay; assay type: functional, cell-based; details: MOLM-13, 48 h
Method in brief: as §1

MOLT-4 = test: Antiproliferative activity against human MOLT-4 cells assessed as inhibition of cell viability incubated for 48 hrs by CellTiterGlo assay; assay type: functional, cell-based; details: MOLT-4, 48 h
Method in brief: as §1

Mus musculus = test: In vivo inhibition of JAK2 V617F mutant in SCID Beige mouse xenografted with human SET2 cells assessed as decreased STAT5 phosphorylation at Y694 at 75 to 150 mg/kg, po administered for 18 days and measured after 3 hrs by Western blotting analysis; assay type: functional, organism-based; details: dose 75-150 mg/kg, time 18.0 day
Method in brief: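 Subcutaneous SET-2 tumors in SCID beige mice. Single oral doses of 75 or 150 mg/kg were given at about 300 mm3 tumor size; in the chronic arm, dosing ran for 18 days. Tumors were collected 3 h post-dose, lysed, and immunoblotted for pJAK2 (Y1007/8) and pSTAT5.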

LNCaP = test: Antiproliferative activity against human LNCaP cells assessed as inhibition of cell viability incubated for 48 hrs by CellTiterGlo assay; assay type: functional, cell-based
Method in brief: as §1

[14] = test system: Tyrosine-protein kinase JAK2 (Mus musculus), Q62120 [V617F]; test: Inhibition of JAK2 V617F mutant transfected in mouse BaF3 cells assessed as increased JAK2 phosphorylation at Y1007/8 at 8 to 1000 nM incubated for 3 hrs by Western blotting analysis; assay type: cell-based; details: dose 8-1000 nM
Karpas-1106P [15] = test: Induction of cell cycle arrest in human KARPAS-1106P cells expressing JAK2 assessed as accumulation of cells at G0/1 phase incubated for 24 hrs by PI staining based flow cytometry; assay type: functional
Method in brief: as §2

[16] = target: Tyrosine-protein kinase JAK2 (Homo sapiens) (UniProt O60674); details: HEK-293T, dose 8-1000 nM, time 3.0 hrs
A2780 = test: Antiproliferative activity against human A2780 cells assessed as inhibition of cell viability incubated for 48 hrs by CellTiterGlo assay; assay type: functional, cell-based; details: A2780, 48 h
Method in brief: as §1

Tyrosine-protein kinase JAK2 (Homo sapiens), O60674 [V617F], sequence (O60674 whole entry V617F): as the sequence (O60674 whole entry) above, with V617F counted along it

C1=N/C2=N/c3ccc(OCCN4CCCC4)c(c3)COC/C=C/COCc3cccc(c3)C(=C1)N2 [PACRITINIB]
inhibition [1]: Dose-Dependent Effect
IC50 (T47D): 1280 nM
IC50 (MV4-11): 47 nM
inhibition [2]: Active
IC50 (Karpas-1106P [3]): 348 nM
inhibition in vivo at 75 mg/kg (SET-2 [4]): 40%
inhibition [5]: Active
inhibition [6]: Active
IC50 (COLO 205): 2620 nM
Activity (SET-2 [7]): Dose-Dependent Effect
EC50 [8]: 224 nM
inhibition [9]: Active
IC50 (SNU-387): 2030 nM
inhibition [10]: Active
inhibition [11]: Active
IC50 [12]: 260 nM
inhibition [13]: Dose-Dependent Effect
IC50 (NCI-H322M): 2180 nM
IC50 (MKN-7): 2040 nM
IC50 (CHL-1): 1400 nM
IC50 (MOLM-13): 67 nM
IC50 (MOLT-4): 750 nM
Activity (Mus musculus): Active
IC50 (LNCaP): 917 nM
inhibition [14]: Active
Activity (Karpas-1106P [15]): Dose-Dependent Effect
inhibition [16]: Dose-Dependent Effect
IC50 (A2780): 664 nM
